The source of these data is paper PMC12217622 (Nature Communications, 2025).

The structures appear in SMILES notation.

One experiment has as its system TaLYR2A. In words: Radiolabelled LCO binding to membrane fractions, TaLYR2A. On the set-up: species or system Triticum aestivum. The settings on record: 2 µM competitor. The method in brief: (§1)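 N. benthamiana leaves (~20 g) were homogenised at 4 °C in Tris pH 8.5, sucrose, EDTA, DTT, PVPP and protease inhibitors, then spun at 3000 x g and 45,000 x g. The pellet was resuspended in 25 mM Na cacodylate pH 6, 1 mM MgCl2, 1 mM CaCl2, 250 mM sucrose. 35S-LCO (enzymatic NodH sulfation) was bound for 1 h on ice, then filtered through glass fibre, washed and counted by scintillation. Three technical replicates.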

The subject of experiment [1] is R. irregularis DAOM 197198. The experiment in a line: Stimulation of AMF root-length colonization by LCO and CO4 treatments in wheat. In kind it is in vivo, Triticum aestivum. The note with it: 10^−7 M treatment. The method in brief:
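Fielder wheat carried a pZmUBI:BdLYR2-cmyc cassette or empty vector, two lines each. Surface-sterilised seeds were germinated 1 week at 4 °C and 3 days at 25 °C, then planted in attapulgite with 500 R. irregularis DAOM 197198 spores. Plants got 0.5x Long Ashton (7.5 µM NaH2PO4) with 10^-7 M LCO or CO4 or 0.05% acetonitrile at start, 2 and 4 weeks. Roots were stained at 5–6 wpi; colonization was normalised to untreated controls; Kruskal-Wallis test.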

Another experiment deals with MtLYR8. In words: Radiolabelled LCO binding to membrane fractions, MtLYR8. On the set-up: species or system Medicago truncatula. The settings on record: 2 µM competitor. Summed up:
as §1

For another experiment, the system named is TaLYR2B. The experiment in a line: Radiolabelled LCO binding to membrane fractions, TaLYR2B. The settings on record: 2 µM competitor. On the set-up: species or system Triticum aestivum. Summed up: as §1
Another experiment deals with TaLYR2D. In words: Radiolabelled LCO binding to membrane fractions, TaLYR2D. On the set-up: species or system Triticum aestivum. The note with it: 2 µM competitor. Summed up:
as §1

`CC(=O)N[C@H]1[C@H](O[C@H]2[C@H](O)[C@@H](NC(C)=O)C(O)O[C@@H]2CO)O[C@H](CO)[C@@H](O[C@@H]2O[C@H](CO)[C@@H](O[C@@H]3O[C@H](CO)[C@@H](O)[C@H](O)[C@H]3NC(C)=O)[C@H](O)[C@H]2NC(C)=O)[C@@H]1O` (stereo partly shown) [CO4]: the “competition of LCO binding” value in the experiment with TaLYR2A, in the experiment with MtLYR8, with TaLYR2B and in the experiment on TaLYR2D was “complete competition” each time. Also, the “effect on AMF colonization” value was “increased AMF colonization” in experiment [1] (control wheat plants (empty vector)) and “no further increase” in experiment [1] (transgenic wheat plants pUbi:BdLYR2).

Take `CC(=O)N[C@H]1[C@H](O[C@H]2[C@H](O)[C@@H](NC(C)=O)[C@H](O[C@H]3[C@H](O)[C@@H](NC(C)=O)[C@H](O[C@H]4[C@H](O)[C@@H](NC(C)=O)C(O)O[C@@H]4CO)O[C@@H]3CO)O[C@@H]2CO)O[C@H](CO)[C@@H](O[C@@H]2O[C@H](CO)[C@@H](O[C@@H]3O[C@H](CO)[C@@H](O[C@@H]4O[C@H](CO)[C@@H](O[C@@H]5O[C@H](CO)[C@@H](O)[C@H](O)[C@H]5NC(C)=O)[C@H](O)[C@H]4NC(C)=O)[C@H](O)[C@H]3NC(C)=O)[C@H](O)[C@H]2NC(C)=O)[C@@H]1O` (stereo partly shown) [CO8]: the “competition of LCO binding” value in the experiment with TaLYR2A, in the experiment with MtLYR8, with TaLYR2B and with TaLYR2D was “complete competition” in each case.
